Results gathered from unrelated publications.
Lines come from different studies, so protocols differ.
ABL1: Tyrosine-protein kinase ABL1 (ABL1, Homo sapiens, UniProt P00519)

SMILES | target | effect on | action | technique | tested at | endpoint | value
CC(C)(C)c1cc(C=C(C#N)C#N)cc(Br)c1O | ABL1 | enzyme activity | inhibitor | – | 0.5 µM | remaining activity | 59.8%
O=C(Nc1cccnn1)N1CCN([C@@H]2CCOc3cc(C(F)(F)F)ccc32)CC1 | ABL1 | enzyme activity | inhibitor | – | 20 µM | inhibition | -3%
Cn1cc(-c2cc(F)cc(N3CCn4c(cc5c4CCCC5)C3=O)c2CO)cc(Nc2ccc(N3CCN(C4COC4)CC3)cn2)c1=O | ABL1 | enzyme activity | inhibitor | – | 0.1 µM | inhibition | -1%
C#Cc1n[nH]c2c(-c3cn([C@@H](C)c4ccccc4)c(=O)[nH]c3=O)cc(F)cc12 | ABL1 | enzyme activity | inhibitor | – | 0.1 µM | inhibition | -2.2%
N#CC1(c2ccccn2)CCN(Cc2cc(C(=O)O)c(=O)n3ccccc23)CC1 | Tyrosine-protein kinase ABL1, phosphorylated (ABL1, Homo sapiens, UniProt P00519, H396P) | cell-free assay | – | competition with immobilised ligand | 1 µM | remaining binding | 91%
C#Cc1n[nH]c2c(-c3cn(C(C)c4ccccn4)c(=O)[nH]c3=O)cc(F)cc12 (stereo not drawn) | ABL1 | enzyme activity | inhibitor | – | 1 µM | inhibition | -8.5%
Cn1cncc1[C@@](O)(COc1ccc(C#N)cc1-c1ccc(OC(F)(F)F)cc1)c1ccc(C#N)cc1 | Tyrosine-protein kinase ABL1, non-phosphorylated (ABL1, Homo sapiens, UniProt P00519, Q252H) | cell-free assay | – | competition with immobilised ligand | 1 µM | remaining binding | 76%
Nc1ncc(-c2nc(N3CCOCC3)nc(N3CCOCC3)n2)c(C(F)F)n1 | Tyrosine-protein kinase ABL1, non-phosphorylated (ABL1, Homo sapiens, UniProt P00519, T315I) | binding | – | competition with immobilised ligand | 10 µM | remaining binding | 89%
Cc1nn(C)cc1-c1nc2c(N3CCN(Cc4ccc(Cl)cc4)CC3)c(Cl)cnc2[nH]1 | Tyrosine-protein kinase ABL1, phosphorylated (ABL1, Homo sapiens, UniProt P00519, Q252H) | binding | – | competition with immobilised ligand | 1 µM | remaining binding | 84%
